Measurements taken from ChEMBL document CHEMBL1137858, “Formation of squaric acid amides of anthracycline antibiotics. Synthesis and cytotoxic properties” (Bioorg Med Chem Lett, 2004).
≈ marks a conversion by molar mass, not a printed value.

What was measured:
MCF7 [1] = experiment: Concentration required to inhibit proliferation of human mammary adenocarcinoma MCF-7 cell line was determined using MTT assay; format: functional, cell-based
Method in brief: (§1)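 MCF-7 human mammary adenocarcinoma cells (5 · 10^3) seeded in 24-well plates in RPMI-1640 with 10% fetal calf serum, penicillin (50 unit/mL) and streptomycin, 37 C, 5% CO2. Compounds added 3 h after plating. After 24 h exposure, medium replaced and cultures incubated a further 72 h. Cell population measured by MTT absorbance. IC50 values calculated from the data.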

MCF7 [2] = experiment: Percent control of human mammary adenocarcinoma MCF-7 cell line proliferation at 30 ng/mL; format: functional; method in brief: as §1
MCF7 [3] = experiment: Percent control of human mammary adenocarcinoma MCF-7 cell line proliferation at 300 ng/mL; format: functional; method in brief: as §1
MCF7 [4] = experiment: Percent control of human mammary adenocarcinoma MCF-7 cell line proliferation at 3 ng/mL; format: functional; method in brief: as §1
MCF7 [5] = experiment: Percent control of human mammary adenocarcinoma MCF-7 cell line proliferation at 0.3 ng/mL; format: functional; method in brief: as §1

| Compound | IC50 (MCF7 [1]) [µg/mL] | Control (MCF7 [2]) [%] | Control (MCF7 [3]) [%] | Control (MCF7 [4]) [%] | Control (MCF7 [5]) [%] |
| --- | --- | --- | --- | --- | --- |
| COc1cccc2c1C(=O)c1c(O)c3c(c(O)c1C2=O)C[C@@](O)(C(=O)CO)C[C@@H]3OC1CC(/N=c2/c(O)c(O)/c2=N\CCCCCC/N=c2\c(O)c(O)\c2=N\C2CC(O[C@H]3C[C@](O)(C(=O)CO)Cc4c(O)c5c(c(O)c43)C(=O)c3c(OC)cccc3C5=O)OC(C)C2O)C(O)C(C)O1 (stereo partly drawn) | > 0.3 | 86.1 | 82.4 | 87 |  |
| COc1cccc2c1C(=O)c1c(O)c3c(c(O)c1C2=O)C[C@@](O)(C(C)=O)C[C@@H]3OC1CC(/N=c2/c(O)c(O)/c2=N\CCCCCC/N=c2\c(O)c(O)\c2=N\C2CC(O[C@H]3C[C@](O)(C(C)=O)Cc4c(O)c5c(c(O)c43)C(=O)c3c(OC)cccc3C5=O)OC(C)C2O)C(O)C(C)O1 (stereo partly drawn) | 0.087 (≈ 0.0655 µM) | 50 | 32 | 104 |  |
| CC(=O)[C@]1(O)Cc2c(O)c3c(c(O)c2[C@@H](OC2CC(N)C(O)C(C)O2)C1)C(=O)c1c(O)cccc1C3=O.Cl (stereo partly drawn) | 0.0483 | 77 | 9.1 | 93.2 | 107 |
| COc1cccc2c1C(=O)c1c(O)c3c(c(O)c1C2=O)C[C@@](O)(C(=O)CO)C[C@@H]3O[C@H]1C[C@H](N)[C@H](O)[C@H](C)O1.Cl [DOXORUBICIN HYDROCHLORIDE] |  | 35.3 | 14.9 | 41 | 74.7 |

Continued, in another order:

| IC50 (MCF7 [1]) [µg/mL] | Compound | Control (MCF7 [2]) [%] | Control (MCF7 [3]) [%] | Control (MCF7 [4]) [%] | Control (MCF7 [5]) [%] |
| --- | --- | --- | --- | --- | --- |
| 0.299 (≈ 0.48 µM) | COc1c(NC2CC(O[C@H]3C[C@](O)(C(C)=O)Cc4c(O)c5c(c(O)c43)C(=O)c3c(O)cccc3C5=O)OC(C)C2O)c(=O)c1=O (stereo partly drawn) | 81 | 46.3 | 89.7 |  |
| 0.109 (≈ 0.0958 µM) | COc1cccc2c1C(=O)c1c(O)c3c(c(O)c1C2=O)C[C@@](O)(C(C)=O)C[C@@H]3OC1CC(/N=c2/c(O)c(O)/c2=N/C2CC(O[C@@H]3C[C@@](O)(C(C)=O)Cc4c(O)c5c(c(O)c43)C(=O)c3c(OC)cccc3C5=O)OC(C)C2O)C(O)C(C)O1 (stereo partly drawn) | 60.7 | 42 | 72.7 |  |
| > 0.3 | COc1cccc2c1C(=O)c1c(O)c3c(c(O)c1C2=O)C[C@@](O)(C(=O)CO)C[C@@H]3OC1CC(/N=c2/c(O)c(O)/c2=N/C2CC(O[C@@H]3C[C@@](O)(C(=O)CO)Cc4c(O)c5c(c(O)c43)C(=O)c3c(OC)cccc3C5=O)OC(C)C2O)C(O)C(C)O1 (stereo partly drawn) | 84.5 | 68.4 | 88 |  |
| > 0.3 | COc1cccc2c1C(=O)c1c(O)c3c(c(O)c1C2=O)C[C@@](O)(C(C)=O)C[C@@H]3OC1CC(Nc2c(OC)c(=O)c2=O)C(O)C(C)O1 (stereo in doubt; 5) | 74.7 | 77.8 | 85 |  |
